Test results: ChEMBL document CHEMBL1141188, “Methyl substitution on the piperidine ring of N-[omega-(6-methoxynaphthalen-1-yl)alkyl] derivatives as a probe for selective binding and activity at the sigma(1) receptor” (J Med Chem, 2005)

How the values were obtained:
Sigma 2 receptor = assay: Displacement of [3H]DTG from sigma 2 receptor in rat liver membranes; assay type: cell membranes, Membrane
[1] = biological target: Sigma non-opioid intracellular receptor 1 (Cavia porcellus) (UniProt Q60492); assay: […] rat sigma 2 receptor over guinea pig sigma 1 receptor
Sigma non-opioid intracellular receptor 1 (Cavia porcellus), sequence (Q60492 whole entry): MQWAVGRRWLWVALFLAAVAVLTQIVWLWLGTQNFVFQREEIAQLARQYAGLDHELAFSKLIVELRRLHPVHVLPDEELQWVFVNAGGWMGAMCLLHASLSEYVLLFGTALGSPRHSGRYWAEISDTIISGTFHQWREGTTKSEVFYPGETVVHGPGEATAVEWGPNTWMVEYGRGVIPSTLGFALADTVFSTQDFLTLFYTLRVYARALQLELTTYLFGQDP

[2] = biological target: Sigma non-opioid intracellular receptor 1 (Cavia porcellus, UniProt Q60492); assay: Displacement of [3H](+)-pentazocine from sigma 1 receptor in guinea pig brain membranes; assay type: cell membranes, Membrane
Sigma non-opioid intracellular receptor 1, sequence (Q60492 whole entry): as above

[3] = biological target: Sigma non-opioid intracellular receptor 1 (Rattus norvegicus) (UniProt Q9R0C9); assay: Percentage inhibition of rat C6 glioma cell proliferation mediated by sigma 1 receptor at 50 uM
Sigma non-opioid intracellular receptor 1 (Rattus norvegicus), sequence (Q9R0C9 whole entry): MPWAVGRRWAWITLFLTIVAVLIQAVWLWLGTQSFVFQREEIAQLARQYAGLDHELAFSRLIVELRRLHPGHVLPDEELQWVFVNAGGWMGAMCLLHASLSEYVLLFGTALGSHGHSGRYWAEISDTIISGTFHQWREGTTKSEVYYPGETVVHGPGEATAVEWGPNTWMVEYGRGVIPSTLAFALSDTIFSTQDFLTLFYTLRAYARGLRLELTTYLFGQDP

Cavia porcellus = species: Cavia porcellus; assay: Selectivity for guinea pig delta8-delta7 sterol isomerase (SI) site over guinea pig sigma 1 receptor
[4] = biological target: T1, 3-beta-hydroxysteroid-Delta(8),Delta(7)-isomerase (Cavia porcellus, UniProt Q60490); assay: Displacement of [3H](+/-)-emopamil from delta8-delta7 sterol isomerase (SI) site in guinea pig liver membranes; assay type: cell membranes, Membrane
T1 sequence (Q60490 whole entry): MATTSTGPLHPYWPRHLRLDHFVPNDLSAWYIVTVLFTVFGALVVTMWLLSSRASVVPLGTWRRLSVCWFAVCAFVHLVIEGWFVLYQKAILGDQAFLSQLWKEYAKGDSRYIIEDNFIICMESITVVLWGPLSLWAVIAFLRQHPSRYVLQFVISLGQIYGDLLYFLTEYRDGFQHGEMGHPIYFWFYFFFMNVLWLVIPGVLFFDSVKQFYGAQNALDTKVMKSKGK
How it was run: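 Guinea pig liver membranes with (±)-[3H]emopamil; (±)-ifenprodil defined nonspecific binding. IC50 from six to nine concentrations, two or three duplicate experiments; Ki by nonlinear curve fitting.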

| Compound | Ki (Sigma 2 receptor) [nM] | Ratio Ki [1] | Ki [2] [nM] | inhibition [3] [%] | Ratio Ki (Cavia porcellus) | Ki [4] [nM] |
| --- | --- | --- | --- | --- | --- | --- |
| COc1ccc2c(c1)CCCC2CCCCN1CCC(C)CC1 (configuration not stated) | 36.3 | 86 | 0.42 | 53 | 13 | 5.55 |
| COc1ccc2c(CCCN3CCCC(C)(C)C3)cccc2c1 | 238 | 680 | 0.35 |  | 25 | 8.71 |
| COc1ccc2c(CCCN3CCCCC3(C)C)cccc2c1 | 94 | 0.09 | 1060 |  | 0.014 | 14.9 |
| CC(C)=CCN1CC[C@]2(C)c3cc(O)ccc3C[C@H]1[C@H]2C [(+)-PENTAZOCINE] |  |  |  | 35 |  | > 10000 |
| COc1ccc2c(CCCCN3CCC(C)CC3)cccc2c1 | 17.9 | 597 | 0.03 |  | 268 | 8.04 |
| COc1ccc2c(c1)CCCC2CCCN1CCCC(C)(C)C1 (configuration not stated) |  |  |  | 47 |  |  |
| COc1ccc2c(CCCN3CCCC[C@H]3C)cccc2c1 | 86.2 | 47 | 1.83 |  | 6.1 | 11.1 |
| COc1ccc2c(CCCCN3CCCCC3(C)C)cccc2c1 | 28.6 | 1.3 | 22.2 |  | 0.5 | 11.7 |
| COc1ccc2c(CCCN3CCC[C@@H](C)C3)cccc2c1 | 60.2 | 45 | 1.35 |  | 14 | 19.3 |
| COc1ccc2c(CCCN3CCCC[C@@H]3C)cccc2c1 | 104 | 15 | 7.05 |  | 6.6 | 46.5 |
| CC(C(O)c1ccc(O)cc1)N1CCC(Cc2ccccc2)CC1 (racemic) [IFENPRODIL] |  |  |  |  |  | 4.7 |
| COc1ccc2c(c1)CCCC2CCCN1CCCCC1 (configuration not stated) | 26.2 | 22 | 1.2 |  | 15 | 17.9 |
| COc1ccc2c(c1)CCCC2CCCN1CCCCC1(C)C (configuration not stated) | 115 | 0.6 | 178 |  | 0.1 | 16.4 |
| COc1ccc2c(c1)CCCC2CCCCN1CCCCC1 (configuration not stated) | 48.7 | 48 | 1.01 | 47 | 3.5 | 3.57 |
| COc1ccc2c(CCCCN3CCCC[C@H]3C)cccc2c1 | 49.2 | 34 | 1.43 |  | 4.5 | 6.44 |
| COc1ccc2c(CCCCN3CCC[C@@H](C)C3)cccc2c1 | 64 | 266 | 0.24 |  | 61 | 14.6 |
| COc1ccc2c(CCCCN3CCCC[C@@H]3C)cccc2c1 | 53.8 | 108 | 0.5 |  | 14 | 7.2 |

| Compound | Ki (Sigma 2 receptor) [nM] | Ratio Ki [1] | Ki [2] [nM] | inhibition [3] [%] | Ratio Ki (Cavia porcellus) | Ki [4] [nM] |
| --- | --- | --- | --- | --- | --- | --- |
| c1ccc(CCN2CCCCC2)cc1 |  |  |  | 5 |  |  |
| COc1ccc2c(CCCCN3CCCC(C)(C)C3)cccc2c1 | 67.4 | 187 | 0.36 |  | 5.3 | 1.89 |
| COc1ccc2c(CCCCN3CCC[C@H](C)C3)cccc2c1 | 32.7 | 50 | 0.66 |  | 4.3 | 2.81 |
| COc1ccc2c(c1)CCCC2CCCN1CCC(C)(C)CC1 (configuration not stated) | 31.4 | 27 | 1.18 |  | 3 | 5.39 |
| COc1ccc2c(CCCCN3CCC(C)(C)CC3)cccc2c1 | 17.9 | 8 | 2.25 |  | 0.8 | 1.82 |
| O=C(Cc1ccc(Cl)c(Cl)c1)OCCN1CCCC1 |  |  |  | 25 |  |  |
| COc1ccc2c(c1)CCCC2CCCCN1CCC(C)(C)CC1 (configuration not stated) | 17.5 | 58 | 0.3 |  | 14 | 4.11 |
| COc1ccc2c(c1)CCCC2CCCCN1CCCCC1(C)C (configuration not stated) | 29.5 | 4.8 | 6.16 |  | 1.4 | 8.97 |
| COc1ccc2c(CCCN3CCCCC3)cccc2c1 | 175 | 22 | 7.8 |  | 4.8 | 37.6 |
| COc1ccc2c(CCCN3CCC(C)(C)CC3)cccc2c1 | 26.3 | 18 | 1.47 |  | 6.1 | 9.04 |
| COc1ccc2c(CCCN3CCC[C@H](C)C3)cccc2c1 | 59.3 | 18 | 3.32 |  | 1 | 3.41 |
| Cc1ccccc1NC(=N)Nc1ccccc1C |  |  |  | 20 |  |  |
| COc1ccc2c(CCCN3CCC(C)CC3)cccc2c1 | 38.9 | 26 | 1.5 |  | 13 | 19.5 |
| COc1ccc2c(CCCCN3CCCCC3)cccc2c1 | 151 | 132 | 1.14 |  | 17 | 19.5 |
| COc1ccc2c(c1)CCCC2CCCN1CCC(C)CC1 (configuration not stated) | 31.4 | 18 | 1.78 |  | 3 | 5.34 |
| COc1ccc2c(c1)CCCC2CCCCN1CCCC(C)(C)C1 (configuration not stated) |  |  |  | 31 |  |  |
| CCCN(CCC)CCc1ccc(OC)c(OCCc2ccccc2)c1 | 212 |  |  |  |  | 14.6 |
